Assay results taken from ChEMBL document CHEMBL5325511, “Discovery of N-(4-(Aminomethyl)phenyl)-5-methylpyrimidin-2-amine Derivatives as Potent and Selective JAK2 Inhibitors” (ACS Med Chem Lett, 2023).

Key:
[1] = biological target: Tyrosine-protein kinase JAK2 (Homo sapiens, UniProt O60674, V617F); test: Inhibition of JAK2 V617F mutant in human SET2 cells; assay type: cell-based
In short: (§1)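 Cell proliferation assay. IC50 is the concentration that inhibits proliferation by 50%, taken from dose–response curves. Mean ± SEM of at least three independent experiments.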

[2] = AUC(0 to t) in Sprague-Dawley rat at 5 mg/kg, po measured upto 24 hrs by LC-MS/MS analysis; assay type: ADME, organism-based; parameters: time < 24 hrs, dose 5 mg/kg, route po; settings: in vivo
In short: (§2)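 Sprague–Dawley rats, n = 5, dosed at 5 mg/kg as a solution in 2% ethanol and 1% Tween 80, pH 5.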

[3] = biological target: Tyrosine-protein kinase JAK1 (Homo sapiens, UniProt P23458); test: Inhibition of JAK1 (unknown origin) in presence of Mg/ATP mixture by [gamma p33]-ATP based radiometric assay
In short: (§3)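 IC50 values determined by Eurofins Discovery.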

[4] = biological target: T1, Tyrosine-protein kinase JAK2 (Homo sapiens, UniProt O60674); test: Inhibition of JAK2 (unknown origin) in presence of Mg/ATP mixture by [gamma p33]-ATP based radiometric assay; in short: as §3
[5] = Oral bioavailability in Sprague-Dawley rat at 5 mg/kg measured upto 24 hrs by LC-MS/MS analysis; assay type: ADME, organism-based; settings: in vivo
In short: (§4)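 Sprague–Dawley rats, n = 5 per group, dosed at 5 mg/kg as a solution in 2% ethanol and 1% Tween 80, pH 5.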

[6] = Metabolic stability in human liver microsomes assessed as half life; assay type: ADME, Microsome
[7] = biological target: T2, Tyrosine-protein kinase JAK3 (Homo sapiens, UniProt P52333); test: Inhibition of JAK3 (unknown origin) in presence of Mg/ATP mixture by [gamma p33]-ATP based radiometric assay
T2 sequence (P52333 whole entry): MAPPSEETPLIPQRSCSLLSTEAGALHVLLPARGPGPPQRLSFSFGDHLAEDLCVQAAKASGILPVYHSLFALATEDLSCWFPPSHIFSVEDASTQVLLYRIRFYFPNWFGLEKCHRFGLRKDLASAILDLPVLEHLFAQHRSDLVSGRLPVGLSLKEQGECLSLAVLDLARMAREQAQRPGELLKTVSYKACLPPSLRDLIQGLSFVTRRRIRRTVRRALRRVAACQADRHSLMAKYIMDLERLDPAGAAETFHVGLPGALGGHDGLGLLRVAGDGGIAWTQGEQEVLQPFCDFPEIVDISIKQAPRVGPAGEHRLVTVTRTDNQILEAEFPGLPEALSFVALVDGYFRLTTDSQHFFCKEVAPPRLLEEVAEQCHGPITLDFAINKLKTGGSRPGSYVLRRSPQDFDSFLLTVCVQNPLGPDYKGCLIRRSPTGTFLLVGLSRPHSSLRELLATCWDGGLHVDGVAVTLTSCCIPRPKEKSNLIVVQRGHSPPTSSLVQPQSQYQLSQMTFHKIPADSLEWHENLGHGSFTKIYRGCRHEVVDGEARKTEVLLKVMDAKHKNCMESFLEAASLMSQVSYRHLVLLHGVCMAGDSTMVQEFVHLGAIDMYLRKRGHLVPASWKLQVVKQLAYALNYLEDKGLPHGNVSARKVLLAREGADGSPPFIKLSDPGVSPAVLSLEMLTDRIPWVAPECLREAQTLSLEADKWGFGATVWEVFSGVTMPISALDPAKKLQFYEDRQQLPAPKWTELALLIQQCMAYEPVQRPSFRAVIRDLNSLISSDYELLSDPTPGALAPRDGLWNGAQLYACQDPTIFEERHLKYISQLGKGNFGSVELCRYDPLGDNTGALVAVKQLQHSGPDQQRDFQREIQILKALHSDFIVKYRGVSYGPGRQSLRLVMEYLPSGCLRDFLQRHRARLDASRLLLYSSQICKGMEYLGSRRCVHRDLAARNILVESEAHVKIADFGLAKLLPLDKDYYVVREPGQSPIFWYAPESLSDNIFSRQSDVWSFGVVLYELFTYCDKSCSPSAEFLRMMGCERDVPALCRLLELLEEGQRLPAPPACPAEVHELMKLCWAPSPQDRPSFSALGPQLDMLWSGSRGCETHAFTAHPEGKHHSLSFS

[8] = Selectivity ratio of IC50 for JAK3 (unknown origin) to IC50 for JAK2 (unknown origin)
[9] = biological target: T1, Tyrosine-protein kinase JAK2; test: Inhibition of human JAK2 JH1 expressed in baculovirus infected Sf9 cells assessed as residual activity at 100 nM relative to control
[10] = Selectivity ratio of IC50 for FLT3 (unknown origin) to IC50 for JAK2 (unknown origin)
[11] = Half life in Sprague-Dawley rat at 5 mg/kg, po measured upto 24 hrs by LC-MS/MS analysis; assay type: ADME, organism-based; settings: Sprague-Dawley, in vivo; in short: as §2
[12] = biological target: Non-receptor tyrosine-protein kinase TYK2 (Homo sapiens, UniProt P29597); test: Inhibition of TYK2 (unknown origin) in presence of Mg/ATP mixture by [gamma p33]-ATP based radiometric assay
[13] = biological target: Tyrosine-protein kinase JAK2 (Mus musculus, UniProt Q62120, V617F); test: Inhibition of JAK2 V617F mutant in mouse BaF3 cells; assay type: cell-based; in short: as §1
[14] = biological target: T3, Receptor-type tyrosine-protein kinase FLT3 (Homo sapiens, UniProt P36888); test: Inhibition of FLT3 (unknown origin) in presence of Mg/ATP mixture by [gamma p33]-ATP based radiometric assay; in short: as §3
T3 sequence (P36888 whole entry): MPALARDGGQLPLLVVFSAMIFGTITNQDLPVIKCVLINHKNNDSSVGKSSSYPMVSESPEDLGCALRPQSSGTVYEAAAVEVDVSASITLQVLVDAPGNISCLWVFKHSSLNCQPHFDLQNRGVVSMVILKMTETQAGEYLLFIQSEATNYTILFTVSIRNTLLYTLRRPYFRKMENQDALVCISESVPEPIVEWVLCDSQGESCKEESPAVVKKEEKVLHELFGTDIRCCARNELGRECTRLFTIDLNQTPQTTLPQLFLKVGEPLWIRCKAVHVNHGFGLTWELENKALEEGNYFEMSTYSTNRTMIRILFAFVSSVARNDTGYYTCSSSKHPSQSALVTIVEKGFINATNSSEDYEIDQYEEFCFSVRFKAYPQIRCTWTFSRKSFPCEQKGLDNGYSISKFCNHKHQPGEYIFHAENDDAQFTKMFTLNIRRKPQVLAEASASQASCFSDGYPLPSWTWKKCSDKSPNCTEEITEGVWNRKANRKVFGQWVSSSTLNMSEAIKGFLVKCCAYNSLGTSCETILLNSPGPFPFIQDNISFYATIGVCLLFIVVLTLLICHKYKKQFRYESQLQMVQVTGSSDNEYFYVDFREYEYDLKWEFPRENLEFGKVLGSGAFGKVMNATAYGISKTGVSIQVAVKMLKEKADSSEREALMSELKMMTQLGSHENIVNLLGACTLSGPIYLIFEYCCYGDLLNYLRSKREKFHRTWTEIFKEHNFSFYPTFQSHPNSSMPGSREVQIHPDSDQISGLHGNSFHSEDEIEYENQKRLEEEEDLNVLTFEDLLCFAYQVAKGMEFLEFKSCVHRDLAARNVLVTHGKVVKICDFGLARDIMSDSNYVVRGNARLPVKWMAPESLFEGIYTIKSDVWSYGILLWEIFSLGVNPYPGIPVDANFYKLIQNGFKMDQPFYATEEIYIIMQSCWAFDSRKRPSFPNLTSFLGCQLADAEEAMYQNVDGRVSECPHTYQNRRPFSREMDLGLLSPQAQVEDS

[15] = Clearance in Sprague-Dawley rat at 5 mg/kg, po measured upto 24 hrs by LC-MS/MS analysis; assay type: ADME, organism-based; settings: in vivo; in short: as §2
[16] = Tmax in Sprague-Dawley rat at 5 mg/kg, po measured upto 24 hrs by LC-MS/MS analysis; assay type: ADME, organism-based; settings: Sprague-Dawley, in vivo, read-out: Tmax; in short: as §4
[17] = Selectivity ratio of IC50 for TYK2 (unknown origin) to IC50 for JAK2 (unknown origin)
[18] = biological target: T3, Receptor-type tyrosine-protein kinase FLT3; test: Inhibition of FLT3 in human MOLM-13 cells; assay type: cell-based; in short: as §1
[19] = Cmax in Sprague-Dawley rat at 5 mg/kg, po measured upto 24 hrs by LC-MS/MS analysis; assay type: ADME, organism-based; parameters: dose 5 mg/kg, time < 24 hrs, route po; settings: Sprague-Dawley, in vivo, read-out: Cmax; in short: as §2

T1 sequence (O60674 whole entry): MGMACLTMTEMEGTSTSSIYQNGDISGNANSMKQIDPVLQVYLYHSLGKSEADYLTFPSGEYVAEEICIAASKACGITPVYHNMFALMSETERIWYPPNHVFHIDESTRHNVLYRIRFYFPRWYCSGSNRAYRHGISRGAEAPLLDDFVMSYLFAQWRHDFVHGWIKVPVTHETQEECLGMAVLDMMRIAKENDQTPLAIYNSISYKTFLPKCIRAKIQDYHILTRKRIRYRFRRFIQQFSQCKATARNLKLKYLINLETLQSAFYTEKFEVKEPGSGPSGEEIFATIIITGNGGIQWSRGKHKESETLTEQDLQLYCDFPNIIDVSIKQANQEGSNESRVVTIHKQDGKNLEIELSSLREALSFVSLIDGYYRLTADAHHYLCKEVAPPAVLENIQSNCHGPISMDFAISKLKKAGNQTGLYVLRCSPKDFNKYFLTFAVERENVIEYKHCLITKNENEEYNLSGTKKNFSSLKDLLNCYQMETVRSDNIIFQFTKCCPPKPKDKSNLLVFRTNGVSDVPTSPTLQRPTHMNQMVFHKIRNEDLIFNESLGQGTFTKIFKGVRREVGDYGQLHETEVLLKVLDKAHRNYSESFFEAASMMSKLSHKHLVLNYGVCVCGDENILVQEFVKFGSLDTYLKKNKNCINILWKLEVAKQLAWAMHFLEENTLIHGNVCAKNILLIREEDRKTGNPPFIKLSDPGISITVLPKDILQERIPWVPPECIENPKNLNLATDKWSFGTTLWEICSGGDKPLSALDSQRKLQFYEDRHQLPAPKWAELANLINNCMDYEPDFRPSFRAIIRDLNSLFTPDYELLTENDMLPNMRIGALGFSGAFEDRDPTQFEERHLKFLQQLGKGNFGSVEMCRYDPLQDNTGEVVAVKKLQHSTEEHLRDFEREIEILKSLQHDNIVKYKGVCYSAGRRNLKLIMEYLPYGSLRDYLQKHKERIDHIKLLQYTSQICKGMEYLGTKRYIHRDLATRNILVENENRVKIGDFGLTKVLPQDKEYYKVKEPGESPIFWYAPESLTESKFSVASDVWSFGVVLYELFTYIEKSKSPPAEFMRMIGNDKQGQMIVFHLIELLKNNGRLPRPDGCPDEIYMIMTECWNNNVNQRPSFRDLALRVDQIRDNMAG
Tyrosine-protein kinase JAK1, sequence (P23458 whole entry): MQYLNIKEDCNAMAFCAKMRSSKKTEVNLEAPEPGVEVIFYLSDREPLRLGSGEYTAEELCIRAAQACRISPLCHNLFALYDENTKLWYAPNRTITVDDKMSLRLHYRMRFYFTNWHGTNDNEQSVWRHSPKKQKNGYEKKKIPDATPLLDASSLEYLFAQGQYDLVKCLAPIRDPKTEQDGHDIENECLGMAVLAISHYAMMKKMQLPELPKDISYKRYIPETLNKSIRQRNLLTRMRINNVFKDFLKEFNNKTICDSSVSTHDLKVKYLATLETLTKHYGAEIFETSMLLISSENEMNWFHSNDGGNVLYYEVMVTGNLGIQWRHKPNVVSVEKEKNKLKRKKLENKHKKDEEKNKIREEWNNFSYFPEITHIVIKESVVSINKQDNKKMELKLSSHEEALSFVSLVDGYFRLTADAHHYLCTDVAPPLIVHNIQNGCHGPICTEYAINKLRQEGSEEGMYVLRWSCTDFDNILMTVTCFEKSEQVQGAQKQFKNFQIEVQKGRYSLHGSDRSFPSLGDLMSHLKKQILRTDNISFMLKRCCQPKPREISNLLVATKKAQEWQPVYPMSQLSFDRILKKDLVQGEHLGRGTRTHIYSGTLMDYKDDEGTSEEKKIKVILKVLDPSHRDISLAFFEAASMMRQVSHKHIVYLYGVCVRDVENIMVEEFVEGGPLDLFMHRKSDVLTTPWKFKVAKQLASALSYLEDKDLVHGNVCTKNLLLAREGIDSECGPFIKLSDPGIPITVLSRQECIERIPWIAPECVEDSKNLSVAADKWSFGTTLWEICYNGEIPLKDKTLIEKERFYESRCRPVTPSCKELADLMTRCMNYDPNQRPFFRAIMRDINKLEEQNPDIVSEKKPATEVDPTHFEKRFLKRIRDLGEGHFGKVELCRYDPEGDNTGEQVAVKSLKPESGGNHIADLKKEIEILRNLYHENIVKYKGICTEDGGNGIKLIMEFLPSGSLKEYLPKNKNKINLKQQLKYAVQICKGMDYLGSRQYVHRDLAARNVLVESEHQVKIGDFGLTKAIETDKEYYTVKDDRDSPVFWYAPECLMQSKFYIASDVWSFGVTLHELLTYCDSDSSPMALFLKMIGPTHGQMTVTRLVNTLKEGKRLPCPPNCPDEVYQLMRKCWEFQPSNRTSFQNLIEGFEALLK
Tyrosine-protein kinase JAK2 (Homo sapiens, UniProt O60674, V617F), sequence (O60674 whole entry V617F): as the sequence (O60674 whole entry) above, with V617F counted along it
Non-receptor tyrosine-protein kinase TYK2, sequence (P29597 whole entry): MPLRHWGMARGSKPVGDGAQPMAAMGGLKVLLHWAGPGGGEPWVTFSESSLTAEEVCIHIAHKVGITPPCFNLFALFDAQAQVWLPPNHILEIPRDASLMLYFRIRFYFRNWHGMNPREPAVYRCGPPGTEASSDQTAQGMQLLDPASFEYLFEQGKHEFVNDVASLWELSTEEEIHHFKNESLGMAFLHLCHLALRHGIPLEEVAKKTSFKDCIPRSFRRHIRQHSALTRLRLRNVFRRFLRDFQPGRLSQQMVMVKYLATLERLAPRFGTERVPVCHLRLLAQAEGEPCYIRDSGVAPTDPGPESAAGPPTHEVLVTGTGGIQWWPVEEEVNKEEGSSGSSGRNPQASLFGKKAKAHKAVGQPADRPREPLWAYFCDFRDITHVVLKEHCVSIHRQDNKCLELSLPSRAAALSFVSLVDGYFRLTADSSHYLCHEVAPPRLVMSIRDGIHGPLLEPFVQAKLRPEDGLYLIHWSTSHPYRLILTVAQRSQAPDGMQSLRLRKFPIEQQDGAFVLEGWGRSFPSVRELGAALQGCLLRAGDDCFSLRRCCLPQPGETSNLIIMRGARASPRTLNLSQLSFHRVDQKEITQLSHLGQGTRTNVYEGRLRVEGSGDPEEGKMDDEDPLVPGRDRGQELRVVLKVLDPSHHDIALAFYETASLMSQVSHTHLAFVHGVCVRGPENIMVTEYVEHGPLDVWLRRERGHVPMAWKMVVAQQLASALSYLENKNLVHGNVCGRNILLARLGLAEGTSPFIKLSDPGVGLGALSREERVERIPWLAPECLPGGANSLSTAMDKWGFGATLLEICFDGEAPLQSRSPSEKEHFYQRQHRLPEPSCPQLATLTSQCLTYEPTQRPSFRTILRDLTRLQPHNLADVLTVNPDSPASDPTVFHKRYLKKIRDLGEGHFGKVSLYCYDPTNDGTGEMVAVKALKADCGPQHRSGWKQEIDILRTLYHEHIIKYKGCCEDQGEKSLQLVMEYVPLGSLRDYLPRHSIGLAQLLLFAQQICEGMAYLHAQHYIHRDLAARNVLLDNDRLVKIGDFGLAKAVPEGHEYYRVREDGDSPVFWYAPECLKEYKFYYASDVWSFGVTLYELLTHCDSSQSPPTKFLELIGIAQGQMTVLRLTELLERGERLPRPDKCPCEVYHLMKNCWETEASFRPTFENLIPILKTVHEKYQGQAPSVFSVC
Tyrosine-protein kinase JAK2 (Mus musculus, UniProt Q62120, V617F), sequence (Q62120 as listed by the source V617F): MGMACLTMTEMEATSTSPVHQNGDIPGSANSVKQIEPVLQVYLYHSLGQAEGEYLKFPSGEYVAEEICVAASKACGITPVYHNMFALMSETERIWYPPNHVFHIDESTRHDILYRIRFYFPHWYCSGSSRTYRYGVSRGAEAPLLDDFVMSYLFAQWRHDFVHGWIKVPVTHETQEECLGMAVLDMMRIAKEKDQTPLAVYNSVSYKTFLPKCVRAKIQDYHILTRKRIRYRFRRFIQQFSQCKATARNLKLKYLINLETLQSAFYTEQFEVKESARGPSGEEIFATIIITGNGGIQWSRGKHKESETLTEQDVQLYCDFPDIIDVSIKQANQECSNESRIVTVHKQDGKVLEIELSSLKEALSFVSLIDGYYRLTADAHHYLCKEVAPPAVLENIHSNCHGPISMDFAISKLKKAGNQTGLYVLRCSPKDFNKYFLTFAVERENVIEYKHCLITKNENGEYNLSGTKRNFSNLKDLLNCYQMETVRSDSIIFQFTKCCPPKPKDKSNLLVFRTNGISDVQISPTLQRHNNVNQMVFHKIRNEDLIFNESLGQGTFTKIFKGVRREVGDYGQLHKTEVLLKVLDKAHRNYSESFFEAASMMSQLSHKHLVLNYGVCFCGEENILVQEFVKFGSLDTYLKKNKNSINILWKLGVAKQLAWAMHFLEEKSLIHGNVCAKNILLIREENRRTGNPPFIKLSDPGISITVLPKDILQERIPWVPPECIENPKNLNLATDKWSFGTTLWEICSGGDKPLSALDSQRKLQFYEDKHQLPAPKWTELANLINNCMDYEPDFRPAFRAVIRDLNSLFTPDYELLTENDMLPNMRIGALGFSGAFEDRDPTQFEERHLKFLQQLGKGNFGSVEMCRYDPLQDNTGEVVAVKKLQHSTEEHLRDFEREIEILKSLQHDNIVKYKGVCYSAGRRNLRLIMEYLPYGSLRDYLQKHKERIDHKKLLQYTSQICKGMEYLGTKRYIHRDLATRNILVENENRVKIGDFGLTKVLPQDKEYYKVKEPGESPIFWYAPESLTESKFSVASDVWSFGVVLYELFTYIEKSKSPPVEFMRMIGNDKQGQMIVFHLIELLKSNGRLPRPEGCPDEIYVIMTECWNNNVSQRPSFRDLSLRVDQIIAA

**Q.** For `CCS(=O)(=O)NCc1ccc(Nc2ncc(C)c(-c3cnn(C(C)C)c3)n2)cc1`, which IC50 [1] is on record?
**A.** 0.212 µM

**Q.** And the AUCt [2]?
**A.** 1556.8 ng·h/mL

**Q.** What about the IC50 [3] of the same compound?
**A.** 0.142 µM

**Q.** What about the IC50 [4] of the same compound?
**A.** 0.006 µM

**Q.** What about the bioavailability [5] of the same compound?
**A.** 35.7%

**Q.** And the half-life [6]?
**A.** > 2 h

**Q.** What about the IC50 [7] of the same compound?
**A.** 0.287 µM

**Q.** What about the Ratio IC50 [8] of the same compound?
**A.** 47.8

**Q.** What about the Activity [9] of the same compound?
**A.** 0%

**Q.** What about the Ratio IC50 [10] of the same compound?
**A.** 68.7

**Q.** What about the half-life [11] of the same compound?
**A.** 6.3 h

**Q.** And the IC50 [12]?
**A.** 0.192 µM

**Q.** What about the IC50 [13] of the same compound?
**A.** 0.0692 µM

**Q.** And the IC50 [14]?
**A.** 0.412 µM

**Q.** What about the CL [15] of the same compound?
**A.** 340 mL/min/kg

**Q.** What about the Tmax [16] of the same compound?
**A.** 1 h

**Q.** And the Ratio IC50 [17]?
**A.** 32

**Q.** And the IC50 [18]?
**A.** 1.51 µM

**Q.** And the Cmax [19]?
**A.** 77.8 ng/mL
